Reference: PMC5071122 (The Pediatric infectious disease journal, 2016)
Where two headings read alike, the source gives them in different places. Starred links: 1 amine or outer side, 2 acyl side, 3 side chain; linkers in the order of their positions; H or OH if unused. Positions of bridges follow the written chain, without caps; N, C: chain ends. Non-standard residues stand in square brackets, D forms with d. Residues, ends and D or L forms follow the SMILES beside them. *: point of attachment. hTyr(3S-OH,4S-OH,3'-OSO3H) = N[C@H](C(=O)O)[C@H](O)[C@@H](O)c1ccc(O)c(OS(=O)(=O)O)c1; Orn(4R-OH,5R-OH) = O=C([C@H](C[C@@H](O)[C@@H](O)N[*:3])N[*:1])[*:2]; Pro(3S-OH,4S-Me) = C[C@H]1CN[C@H](C(=O)O)[C@H]1O; X1 = CCCCCOc1ccc(-c2cc(-c3ccc(C(=O)*)cc3)no2)cc1; Gln(3R-OH) = NC(=O)C[C@@H](O)[C@H](N)C(=O)O; Hyp = O=C(O)[C@@H]1C[C@@H](O)CN1

Tests used:
Candida spp = details: ref 6-8; cited from earlier work
[1] = infants and children receiving micafungin; cited from earlier work
[2] = neonatal trial of 15 mg/kg/day; standard deviation 99; cited from earlier work
[3] = cited from earlier work
[4] = cited from earlier work; remark: listed apart in the source
[5] = Safety: adverse events in infants on ECMO receiving micafungin; format: in vivo
[6] = via hepatic transporter proteins; cited from earlier work
[7] = phase III efficacy trial, used as target efficacy exposure; cited from earlier work
[8] = ref 33; cited from earlier work
[9] = Observed micafungin exposure; format: in vivo, infants; details: 4 mg/kg IV every 24h
In short: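 Infants on ECMO, prophylactic arm, given IV test compound 4 mg/kg every 24h for up to 8 days. EDTA arterial plasma sampled around dose 4, from pre-infusion to 22-24h post-infusion, and assayed by HPLC-fluorescence (LLOQ 0.05 mg/L). AUC0-24 was computed from observed data by the linear-up log-down trapezoidal method and compared with the therapeutic target of 75-139 mg*h/L.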

[10] = Open-label PK trial of IV micafungin in infants on ECMO; details: human, in vivo
[11] = cited from earlier work; remark: listed apart in the source

In the case of `CCCCCOc1ccc(-c2cc(-c3ccc(C(=O)N[C@H]4C[C@@H](O)[C@@H](O)NC(=O)[C@@H]5[C@@H](O)[C@@H](C)CN5C(=O)[C@H]([C@H](O)CC(N)=O)NC(=O)[C@H]([C@H](O)[C@@H](O)c5ccc(O)c(OS(=O)(=O)O)c5)NC(=O)[C@@H]5C[C@@H](O)CN5C(=O)[C@H]([C@@H](C)O)NC4=O)cc3)no2)cc1` [micafungin] (X1-[Orn(4R-OH,5R-OH)]T[Hyp][hTyr(3S-OH,4S-OH,3'-OSO3H)][Gln(3R-OH)][Pro(3S-OH,4S-Me)]; lactam 1-C), the “Activity against a broad spectrum of Candida spp” value (Candida spp) is listed as “fungicidal”, the Biofilm penetration (Candida spp) is listed as “can penetrate biofilms” and the “Hypokalemia, proportion of infants and children” value [1] is listed as 2%. For the same molecule, the “Liver toxicity, proportion of infants and children” value [1] was 3%, the “Mean (standard deviation) exposure deemed safe” value [2] was 438 µg·h/mL and the “Time reconstituted micafungin is stable” value ([3]; reconstituted, room temperature, exposed to light) was “up to 24 hours”. The Light sensitivity ([3]; ref 16) was “light-sensitive”, the “V reported in infants not on ECMO” value ([4]; ref 15, 25) was 0.34 to 0.54 L/kg and the “CL, previously reported values for infants not supported by ECMO” value ([4]; ref 19, 24-26) was 0.333 to 0.65 mL/min/kg. The “Deaths considered related to micafungin” value ([5]; 12 infants on ECMO, study period) was “None”, the Tolerability ([5]; cohort of infants supported by ECMO) was “well tolerated” and the “Excreted primarily unchanged into bile and feces” value [6] was 71%. The “AUC0-24 range, exposure of adult participants who cleared their fungal infection” value [7] was 75 to 139 µg·h/mL, the logP [8] was −1.5 and the “Infants with a hemofilter achieving AUC0-24 within or above the therapeutic target range” value ([9]; after dose 1 and 4, Two/4 infants) was 50%. For the same molecule, the “Infants within the therapeutic range after dose 4” value ([9]; prophylactic arm, 3/5 infants sampled around dose 4) was 60%, the “Infants achieving the therapeutic exposure target (75-139 mg*h/L) after a single dose” value ([9]; prophylactic arm, 5/11 infants) was 45% and the Vd [10] was 0.64 L/kg. For the same molecule, the clearance [10] was 0.683 mL/min/kg, the Protein bound ([11]; ref 14) was over 99% and the Protein bound ([11]; ref 33) was over 99%.
